Source: article PMC3106293 (Xenobiotica; the fate of foreign compounds in biological …, 2009)
Like-named read-outs stand apart in the source and are kept apart here.

Assays:
[1] = system: sulfotransferases (SULTs) in human intestine cytosol; experiment: Sulfation of flavonoids by human intestine cytosol; type: in vitro ADME; conditions: for Km at 30 min: male, human, human intestine cytosol, pH 6.2
Procedure, shortened: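 Cytosol (50 μg) from a person was incubated in 50 mM sodium phosphate pH 6.2 with 5 mM pNPS, 20 μM PAPS and test compound at 1 μM up to 1000 μM (upper limit varying by compound). After 30 min at 37°C, the reaction was stopped with 0.25 M Tris pH 8.7 and read at 401 nm. Product formation was linear with time. Km came from a Michaelis–Menten fit; means ± SD of three determinations.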

hSULT1A1 [2] = target: T1, hSULT1A1 (Homo sapiens, UniProt P50225); experiment: Sulfation of flavonoids by recombinant hSULT1A1; type: in vitro ADME
T1 sequence (P50225 whole entry): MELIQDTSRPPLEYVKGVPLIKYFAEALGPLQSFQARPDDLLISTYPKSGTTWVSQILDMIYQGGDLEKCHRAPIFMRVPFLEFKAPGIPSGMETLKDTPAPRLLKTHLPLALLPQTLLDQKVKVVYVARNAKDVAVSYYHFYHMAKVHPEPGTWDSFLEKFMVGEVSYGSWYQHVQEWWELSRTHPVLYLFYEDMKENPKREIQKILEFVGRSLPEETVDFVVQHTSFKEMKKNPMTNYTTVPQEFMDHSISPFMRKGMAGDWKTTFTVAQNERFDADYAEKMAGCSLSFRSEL

hSULT2A1 = target: T2, hSULT2A1 (Homo sapiens, UniProt Q06520); experiment: Inhibition of DHEA sulfation by recombinant hSULT2A1; type: biochemical; conditions: for Inhibition of hSULT2A1-catalysed DHEA sulfation (in words): substrate 2 μM DHEA, concentration range 1–1000 μM
T2 sequence (Q06520 1-285): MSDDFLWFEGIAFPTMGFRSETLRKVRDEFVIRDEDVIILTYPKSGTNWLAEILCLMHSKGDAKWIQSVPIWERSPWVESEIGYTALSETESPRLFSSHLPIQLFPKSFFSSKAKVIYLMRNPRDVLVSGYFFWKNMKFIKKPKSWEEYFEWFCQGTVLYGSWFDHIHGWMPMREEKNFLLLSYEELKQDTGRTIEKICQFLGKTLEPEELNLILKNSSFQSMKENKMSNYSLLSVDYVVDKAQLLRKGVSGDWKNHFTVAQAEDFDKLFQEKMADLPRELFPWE
Procedure, shortened: (§1)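 Test compound was added in DMSO (1% v/v final). Labelled substrates: [14C]2-naphthol 0.1 mM for hSULT1A1, [3H]DHEA 2 μM for hSULT2A1, [3H]oestradiol 0.15 μM for hSULT1E1. Incubated 30 min at 37°C, stopped with Tris pH 8.7, chloroform-extracted twice, aqueous phase scintillation-counted. IC50 from Hill-slope fit; three determinations.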

[3] = system: human intestine cytosol (SULT1A1 and SULT1A3); experiment: Inhibition of 2-naphthol sulfation by human intestine cytosol; type: biochemical; conditions: read-out: IC50, 2-Naphthol sulfation, Cytosol, substrate 100 μM 2-naphthol
Procedure, shortened: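 Radioactive assay in 50 mM Tris (pH 6.2) with 20 μM PAPS and [14C]2-naphthol (0.1 mM final). Enzyme source: 100 μg intestine cytosol from a person. Test compound in DMSO (1% v/v final), 0.01–1000 μM. Incubated 30 min at 37°C, stopped with 0.25 M Tris (pH 8.7), extracted twice with chloroform, aqueous phase scintillation-counted. IC50 fitted with a Hill-slope equation; mean ± SD of three determinations.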

hSULT1A3 [4] = target: T3, hSULT1A3 (Homo sapiens, UniProt P0DMM9); experiment: Sulfation of flavonoids by recombinant hSULT1A3
T3 sequence (P0DMM9 whole entry): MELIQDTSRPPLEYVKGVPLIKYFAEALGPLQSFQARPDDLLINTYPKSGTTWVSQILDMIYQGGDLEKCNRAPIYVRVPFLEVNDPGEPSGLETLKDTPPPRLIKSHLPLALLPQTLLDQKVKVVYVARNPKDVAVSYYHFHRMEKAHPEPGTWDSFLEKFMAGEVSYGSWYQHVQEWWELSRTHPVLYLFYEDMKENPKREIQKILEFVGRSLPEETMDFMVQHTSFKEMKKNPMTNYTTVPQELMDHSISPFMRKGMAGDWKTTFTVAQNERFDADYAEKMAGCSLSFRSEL

[5] = system: human intestine cytosolic SULTs; experiment: Inhibition of oestradiol sulfation by human intestine cytosol; type: biochemical; conditions: read-out: IC50, Oestradiol sulfation, Cytosol, substrate 0.15 μM oestradiol
Procedure, shortened: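 [3H]oestradiol (0.15 μM final) sulfation by 100 μg intestine cytosol from a person. Buffer 50 mM Tris (pH 6.2) with 20 μM PAPS. Test compound in DMSO (1% v/v final), 0.01–1000 μM. Reaction 30 min at 37°C, quenched with 0.25 M Tris (pH 8.7), chloroform-extracted twice, aqueous phase counted by scintillation. IC50 from a Hill-slope fit; mean ± SD of three determinations.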

hSULT1E1 = target: T4, hSULT1E1 (Homo sapiens, UniProt P49888); experiment: Inhibition of oestradiol sulfation by recombinant hSULT1E1; type: biochemical; conditions: for Inhibition of hSULT1E1-catalysed oestradiol sulfation (in words): substrate 0.15 μM oestradiol, concentration range 1–1000 μM
T4 sequence (P49888 1-294): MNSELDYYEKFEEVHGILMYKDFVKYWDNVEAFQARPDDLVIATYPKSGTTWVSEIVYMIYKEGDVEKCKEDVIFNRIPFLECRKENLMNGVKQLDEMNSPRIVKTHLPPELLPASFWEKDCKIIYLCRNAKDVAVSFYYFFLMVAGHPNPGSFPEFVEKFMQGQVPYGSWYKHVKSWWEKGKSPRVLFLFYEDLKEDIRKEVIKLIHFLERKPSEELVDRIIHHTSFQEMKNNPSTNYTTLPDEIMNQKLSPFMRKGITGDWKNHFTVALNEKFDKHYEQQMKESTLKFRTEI
Procedure, shortened: as §1

hSULT1A1 [6] = target: T1, hSULT1A1; experiment: Inhibition of 2-naphthol sulfation by recombinant hSULT1A1; type: biochemical
Procedure, shortened: as §1

hSULT1A3 [7] = target: T3, hSULT1A3; experiment: Inhibition of dopamine sulfation by recombinant hSULT1A3; type: biochemical
hSULT1A1 [8] = target: T1, hSULT1A1; experiment: Inhibition of oestradiol sulfation by recombinant hSULT1A1; type: biochemical
[9] = flavonoid as substrate, Michaelis–Menten equation (1), 1–1000 μM catechin, 1–1000 μM epicatechin, 1–128 μM hesperetin, 1–32 μM eriodictyol
[10] = flavonoid as substrate, substrate inhibition equation (2)
[11] = flavonoid as substrate, substrate inhibition equation (2), listed as catechin
[12] = substrate inhibition constant of flavonoid sulfation, equation (2)
[13] = flavonoid as substrate, substrate inhibition equation (2), listed as hesperetin

Row | Structure (SMILES) | Vmax [1, 9] | Km at 30 min [1] | Ki (hSULT1A1 [2]) | Vmax (hSULT1A1 [2]; [10]) | IC50 (hSULT2A1) | IC50 [3] | Ki (hSULT1A3 [4]) | Vmax (hSULT1A3 [4]; [10]) | IC50 [5] | IC50 (hSULT1E1) | IC50 (hSULT1A1 [6]) | IC50 (hSULT1A3 [7]) | also measured
1 | O=C1C[C@@H](c2ccc(O)c(O)c2)Oc2cc(O)cc(O)c21 [Eriodictyol, eriodictyol] | 19.4 ± 2.4 nmol/mg/min | 220 ± 28 µM | 6.1 ± 0.14 µM | 98.6 nmol/mg/min | 139 ± 8.8 µM | 28.9 ± 4.1 µM | 4.6 ± 0.02 µM | 269 nmol/mg/min | 11.8 ± 2 µM | 677 ± 120 µM | 15.2 ± 0.9 µM | 14.7 ± 8.9 µM | 
2 | Oc1cc(O)c2c(c1)O[C@H](c1ccc(O)c(O)c1)[C@H](O)C2 [Epicatechin, (−)epicatechin] | 4.2 ± 0.2 nmol/mg/min | 149 ± 9.2 µM | 8.7 ± 3.07 µM | 188 nmol/mg/min |  | 157 ± 37.6 µM | 9.5 ± 0.21 µM | 442 nmol/mg/min | 22.7 ± 5.6 µM |  | 42.5 ± 8.5 µM | 117 ± 12.9 µM | Inhibition of hSULT2A1-catalysed DHEA sulfation (in words) (hSULT2A1; listed as (−)epicatechin): did not significantly inhibit; Inhibition of hSULT2A1-catalysed DHEA sulfation (in words) (hSULT2A1; listed as epicatechin): not inhibited; IC50 (hSULT1A1 [8]): 6.1 ± 1 µM; Inhibition of hSULT1E1-catalysed oestradiol sulfation (in words) (hSULT1E1; listed as (−)epicatechin): did not significantly inhibit; Inhibition of hSULT1E1-catalysed oestradiol sulfation (in words) (hSULT1E1; listed as epicatechin): not inhibited
3 | Oc1cc(O)c2c(c1)OC(c1ccc(O)c(O)c1)C(O)C2 (single isomer, unassigned; (+)) [Catechin, (+)catechin] | 6.7 ± 0.02 nmol/mg/min |  |  | 187 ± 9.9 nmol/mg/min |  | 67.1 ± 6.3 µM |  | 342 ± 8.2 nmol/mg/min | 10.1 ± 1.7 µM |  |  |  | Km [1, 9]: 104 ± 7.3 µM; Km (hSULT1A1 [2]; [10]): 165 ± 8.1 µM; Vmax (hSULT1A1 [2]; [11]): 187 nmol/mg/min; Ki (hSULT1A1 [2]; [12]): 6.37 ± 0.22 µM; Inhibition of hSULT2A1-catalysed DHEA sulfation (in words) (hSULT2A1; listed as (+)Catechin): did not significantly inhibit; Inhibition of hSULT2A1-catalysed DHEA sulfation (in words) (hSULT2A1; listed as catechin): not inhibited; Km (hSULT1A3 [4]; [10]): 236 ± 5.6 µM; Vmax (hSULT1A3 [4]; [11]): 342 nmol/mg/min; Ki (hSULT1A3 [4]; [12]): 8 ± 0.29 µM; IC50 (hSULT1A1 [8]; read-out: IC50, Oestradiol sulfation, hSULT1A1, substrate 0.15 μM oestradiol): 2.6 ± 0.4 µM; Inhibition of hSULT1E1-catalysed oestradiol sulfation (in words) (hSULT1E1; listed as (+)catechin): did not significantly inhibit; Inhibition of hSULT1E1-catalysed oestradiol sulfation (in words) (hSULT1E1; listed as catechin): not inhibited; IC50 (hSULT1A1 [6]; read-out: IC50, 2-Naphthol sulfation, hSULT1A1, substrate 100 μM 2-naphthol): 8.4 ± 3.3 µM; IC50 (hSULT1A3 [7]; read-out: IC50, Dopamine sulfation by hSULT1A3, substrate 50 μM dopamine): 82.5 ± 31.5 µM
4 | COc1ccc([C@@H]2CC(=O)c3c(O)cc(O)cc3O2)cc1O [Hesperetin] | 8.9 ± 0.3 nmol/mg/min | 66 ± 3.3 µM | 3.7 ± 0.11 µM |  | 152 ± 14.9 µM | 32.2 ± 3.6 µM | 4.2 ± 0.06 µM | 303 ± 5.8 nmol/mg/min | 3.6 ± 0.4 µM | 90.4 ± 11.5 µM | 23.4 ± 5.75 µM | 20.8 ± 8.1 µM | Vmax (hSULT1A1 [2]; [13]): 92.7 nmol/mg/min; Vmax (hSULT1A3 [4]; [13]): 303 nmol/mg/min
